Source: ChEMBL document CHEMBL1817660, “Synthesis of various 3-nitropropionamides as Mycobacterium tuberculosis isocitrate lyase inhibitor” (Bioorg Med Chem Lett, 2011)
Converted amounts (≈) assume the structure as drawn.

What was measured:
[1] = test system: Mycobacterium tuberculosis; test: Antimycobacterial activity against active log phase Mycobacterium tuberculosis H37Rv by agar dilution method; type: functional
Method in brief: (§1)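 Log-phase cultures (M. tuberculosis H37Rv at OD 600; M. smegmatis ATCC 14468) tested by agar dilution following NCCLS-type MIC procedure, in duplicate. MIC taken as lowest concentration giving complete inhibition of bacterial growth.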

[2] = test system: Mycolicibacterium smegmatis; test: Antimycobacterial activity against 6-weeks nutrient starved phase cultures of Mycobacterium smegmatis ATCC 14468 treated for 7 days measured after 4 weeks by agar dilution method; type: functional
[3] = test system: Mycolicibacterium smegmatis; test: Antimycobacterial activity against active log phase Mycobacterium smegmatis ATCC 14468 by agar dilution method; type: functional; method in brief: as §1
[4] = test system: Mycobacterium tuberculosis; test: Antimycobacterial activity against 6-weeks nutrient starved phase cultures of Mycobacterium tuberculosis H37Rv treated for 7 days measured after 4 weeks by agar dilution method; type: functional
[5] = target: T1, Isocitrate lyase (Mycobacterium tuberculosis, UniProt P9WKK7); test: Inhibition of Mycobacterium tuberculosis isocitrate lyase
T1 sequence (P9WKK7 whole entry): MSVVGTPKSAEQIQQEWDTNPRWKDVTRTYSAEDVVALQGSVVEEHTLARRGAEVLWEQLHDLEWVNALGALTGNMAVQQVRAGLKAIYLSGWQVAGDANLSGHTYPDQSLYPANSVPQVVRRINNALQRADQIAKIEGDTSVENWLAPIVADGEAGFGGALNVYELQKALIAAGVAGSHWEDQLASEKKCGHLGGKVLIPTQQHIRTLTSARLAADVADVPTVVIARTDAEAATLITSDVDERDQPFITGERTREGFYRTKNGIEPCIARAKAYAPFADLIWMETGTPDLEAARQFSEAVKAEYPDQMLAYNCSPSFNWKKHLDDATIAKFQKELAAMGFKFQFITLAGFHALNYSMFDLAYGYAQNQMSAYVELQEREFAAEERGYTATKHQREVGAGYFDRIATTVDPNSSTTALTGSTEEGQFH

[6] = Cytotoxicity against African green monkey Vero cells after 72 hrs by MTT assay; type: cell-based; settings: chlorocebus sabaeus
Method in brief: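 Vero cells exposed to a single concentration of 62.5 µg/mL for 72 h; viability read by cellular conversion of MTT to formazan (non-radioactive cell proliferation assay).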

[7] = test system: Mycobacterium tuberculosis; test: Ratio of MIC for 6-weeks nutrient starved phase cultures of Mycobacterium tuberculosis H37Rv to MIC for active log phase Mycobacterium tuberculosis H37Rv; type: functional
[8] = Selectivity index, ratio of CC50 for African green monkey Vero cells to MIC for 6-weeks nutrient starved phase cultures of Mycobacterium tuberculosis H37Rv; type: functional
[9] = test system: Mycobacterium tuberculosis; test: Ratio of isoniazid MIC to compound MIC for active log phase Mycobacterium tuberculosis H37Rv by agar dilution method; type: functional
Method in brief: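 MIC by agar dilution, following NCCLS-type guidance, against log-phase M. tuberculosis H37Rv (OD 600), run in duplicate. MIC is the lowest concentration that gives complete inhibition of bacterial growth. The line's ratio is isoniazid MIC divided by compound MIC.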

Row | SMILES | MIC [1] [µM] | MIC [2] [µM] | MIC [3] [µM] | MIC [4] [µM] | IC50 [5] [µM] | CC50 at 72 h [6] [µM] | Ratio [7] | Selectivity Index [8] | Ratio [9]
1 | O=C(CC[N+](=O)[O-])N1CCN(Cc2ccccc2)CC1 | > 180 | > 180 | > 180 | 90.1 (≈ 25 µg/mL) | – | – | – | – | –
2 | O=C(CC[N+](=O)[O-])N1CCN(c2cccc(C(F)(F)F)c2)CC1 | 151 (≈ 50 µg/mL) | 75.5 (≈ 25 µg/mL) | 75.5 (≈ 25 µg/mL) | 37.7 (≈ 12.5 µg/mL) | 30.2 | – | – | – | –
3 | CCCN(CCC)C(=O)CC[N+](=O)[O-] | > 247 | > 247 | > 247 | > 247 | – | – | – | – | –
4 | O=C(CC[N+](=O)[O-])Nc1ccccc1 | 257 (≈ 50 µg/mL) | > 257 | 129 (≈ 25 µg/mL) | 64.4 (≈ 12.5 µg/mL) | – | – | – | – | –
5 | Cc1ccc(NC(=O)CC[N+](=O)[O-])cc1 | 240 (≈ 50 µg/mL) | > 240 | 120 (≈ 25 µg/mL) | 60 (≈ 12.5 µg/mL) | – | – | – | – | –
6 | O=C(CC[N+](=O)[O-])Nc1ccc(F)cc1 | 118 (≈ 25 µg/mL) | 236 (≈ 50 µg/mL) | 118 (≈ 25 µg/mL) | 58.9 (≈ 12.5 µg/mL) | – | – | – | – | –
7 | CCn1cc(C(=O)O)c(=O)c2cc(F)c(N3CCN(C(=O)CC[N+](=O)[O-])CC3)cc21 | 1.85 (≈ 0.778 µg/mL) | 0.95 (≈ 0.399 µg/mL) | 7.44 (≈ 3.13 µg/mL) | 0.47 (≈ 0.198 µg/mL) | 0.2 | > 149 | – | – | –
8 | CCN(CC)C(=O)CC[N+](=O)[O-] | > 287 | > 287 | 287 (≈ 50 µg/mL) | > 287 | – | – | – | – | –
9 | Cc1ccc(NC(=O)CC[N+](=O)[O-])c(C)c1 | 225 (≈ 50 µg/mL) | > 225 | 225 (≈ 50 µg/mL) | 75 (≈ 16.7 µg/mL) | – | – | – | – | –
10 | O=C(O)c1cn(C2CC2)c2cc(N3CCNCC3)c(F)cc2c1=O [CIPROFLOXACIN] | – | 2.35 (≈ 0.779 µg/mL) | – | – | – | – | – | – | –
11 | Cc1ccnc(NC(=O)CC[N+](=O)[O-])c1 | 239 (≈ 50 µg/mL) | 239 (≈ 50 µg/mL) | > 239 | 59.8 (≈ 12.5 µg/mL) | – | – | – | – | –
12 | O=C(CC[N+](=O)[O-])Nc1ccc(Br)cc1 | 183 (≈ 50 µg/mL) | 91.5 (≈ 25 µg/mL) | 91.5 (≈ 25 µg/mL) | 45.8 (≈ 12.5 µg/mL) | 32.5 | – | – | – | –
13 | COc1ccc(NC(=O)CC[N+](=O)[O-])cc1 | 223 (≈ 50 µg/mL) | > 223 | 112 (≈ 25 µg/mL) | 55.8 (≈ 12.5 µg/mL) | – | – | – | – | –
14 | CCn1cc(C(=O)O)c(=O)c2cc(F)c(N3CCN(C(=O)CC[N+](=O)[O-])CC3C)c(F)c21 (configuration not stated) | 3.44 (≈ 1.56 µg/mL) | 1.72 (≈ 0.778 µg/mL) | 6.91 (≈ 3.13 µg/mL) | 1.72 (≈ 0.778 µg/mL) | 1.46 | > 138 | – | – | –
15 | NNC(=O)c1ccncc1 [ISONIAZID] | 0.72 (≈ 0.0987 µg/mL) | > 365 | 45.6 (≈ 6.25 µg/mL) | > 365 | – | > 456 | – | – | –
16 | O=C(O)c1cn(C2CC2)c2cc(N3CCN(C(=O)CC[N+](=O)[O-])CC3)c(F)cc2c1=O | 1.8 (≈ 0.778 µg/mL) | 0.09 (≈ 0.0389 µg/mL) | 0.09 (≈ 0.0389 µg/mL) | 0.09 (≈ 0.0389 µg/mL) | 0.12 | > 145 | – | – | –
17 | O=C(CC[N+](=O)[O-])Nc1ccc(Cl)cc1 | 109 (≈ 25 µg/mL) | 13.7 (≈ 3.13 µg/mL) | 54.7 (≈ 12.5 µg/mL) | 27.3 (≈ 6.25 µg/mL) | 21.3 | – | – | – | –
18 | O=C(O)CC[N+](=O)[O-] | > 420 | > 420 | > 420 | > 420 | 116 | – | – | – | –
19 | O=C(CC[N+](=O)[O-])N(Cc1ccccc1)Cc1ccccc1 | > 168 | > 168 | 168 (≈ 50 µg/mL) | > 168 | – | – | – | – | –
20 | COc1c(N2C(C)CN(C(=O)CC[N+](=O)[O-])CC2C)c(F)cc2c(=O)c(C(=O)O)cn(C3CC3)c12 (configuration not stated) | 0.16 (≈ 0.0785 µg/mL) | 0.08 (≈ 0.0392 µg/mL) | 0.08 (≈ 0.0392 µg/mL) | 0.04 (≈ 0.0196 µg/mL) | 0.1 | > 127 | 4 | 3185 | 4.5
21 | O=C(CC[N+](=O)[O-])N1CCN(c2ccccc2)CC1 | 190 (≈ 50 µg/mL) | > 190 | 190 (≈ 50 µg/mL) | 47.5 (≈ 12.5 µg/mL) | 41.2 | – | – | – | –
22 | CCN1CCN(C(=O)CC[N+](=O)[O-])CC1 | 58.1 (≈ 12.5 µg/mL) | 116 (≈ 25 µg/mL) | 58.1 (≈ 12.5 µg/mL) | 29 (≈ 6.25 µg/mL) | 12.6 | – | – | – | –
23 | O=C(CC[N+](=O)[O-])Nc1ccc(Cl)cn1 | 109 (≈ 25 µg/mL) | 109 (≈ 25 µg/mL) | 218 (≈ 50 µg/mL) | 54.4 (≈ 12.5 µg/mL) | – | – | – | – | –
24 | Cc1cc(NC(=O)CC[N+](=O)[O-])ccc1Br | 43.5 (≈ 12.5 µg/mL) | 43.5 (≈ 12.5 µg/mL) | 87.1 (≈ 25 µg/mL) | 43.5 (≈ 12.5 µg/mL) | 36.8 | – | – | – | –
